Measured values taken from ChEMBL document CHEMBL1149665, “Synthesis and biological evaluation of cepharadiones A and B and related dioxoaporphines” (2007).
≈ marks a conversion by molar mass, not a printed value.

Legend:
Format in all cases: functional
NCI-H460 = assay: Growth inhibition of human NCI-H460 cells after 48 hrs by SRB assay; settings: NCI-H460, 48 h
Method in brief: (§1)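 Cells seeded in 5% fetal bovine serum/RPMI1640 and incubated 24 h before serial compound dilutions were added. After 48 h exposure, cells were fixed with trichloroacetic acid and stained with sulforhodamine B (NCI standard SRB protocol), and optical density was read. GI50, the concentration causing 50% reduction in net protein increase, was calculated from the optical density data; values reported in µg/mL.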

BXPC-3 = assay: Growth inhibition of human BXPC3 cells after 48 hrs by SRB assay; settings: BXPC-3, 48 h; method in brief: as §1
SF-268 = assay: Growth inhibition of human SF268 cells after 48 hrs by SRB assay; settings: SF-268, 48 h; method in brief: as §1
DU-145 = assay: Growth inhibition of human DU145 cells after 48 hrs by SRB assay; settings: DU-145, 48 h; method in brief: as §1
KM-20L2 = assay: Growth inhibition of human KM20L2 cells after 48 hrs by SRB assay; settings: KM-20L2, 48 h; method in brief: as §1
MCF7 = assay: Growth inhibition of human MCF7 cells after 48 hrs by SRB assay; settings: MCF7, 48 h; method in brief: as §1

Structure (SMILES)	GI50 (NCI-H460) [µg/mL]	GI50 (BXPC-3) [µg/mL]	GI50 (SF-268) [µg/mL]	GI50 (DU-145) [µg/mL]	GI50 (KM-20L2) [µg/mL]	GI50 (MCF7) [µg/mL]
COc1ccc2c3c(cc4ccccc4c13)N(C)C(=O)C2=O	0.46 (≈ 1.58 µM)	1.6 (≈ 5.49 µM)	0.42 (≈ 1.44 µM)	1.3 (≈ 4.46 µM)	0.82 (≈ 2.81 µM)	0.66 (≈ 2.27 µM)
CCOc1ccc2c3c(cc4ccccc4c13)N(C)C(=O)C2=O	> 10	> 10	> 10	> 10	> 10	> 10
Cc1cc2c3c(cc4ccccc4c3c1C)N(C)C(=O)C2=O	2.3 (≈ 7.95 µM)	> 10	0.7 (≈ 2.42 µM)	> 10	4.2 (≈ 14.5 µM)	8.4 (≈ 29 µM)
CN1C(=O)C(=O)c2cc3c(c4c2c1cc1ccccc14)OCO3 [CEPHARADIONE A]	2.5 (≈ 8.19 µM)	> 10	2.9 (≈ 9.5 µM)	4.3 (≈ 14.1 µM)	17.3 (≈ 56.7 µM)	6.3 (≈ 20.6 µM)
COc1cc2c3c(cc4ccccc4c3c1OC)N(C)C(=O)C2=O [CEPHARADIONE B]	> 10	> 10	22.8 (≈ 71 µM)	36.1 (≈ 112 µM)	> 10	> 10
